Source: PubChem BioAssay
AI-2 QS mod: Vibrio harveyi AI-2 quorum sensing modulation. Vibrio harveyi JMH597 AI-2 luminescence/OD600 ratio, 9 h; active compounds read low; strain lacks LuxN and CqsS sensors; 0 = neutral-control median. activity change, % at 7.5 µM. 0.4% of 300,000 active. AID 2094; in the data active means activity change below about -75%, passing the limit was not always enough;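 further: luminescence divided by OD600 gain over 9 h not by final OD600 alone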
TbMetRS inhib: blocks T. brucei methionyl-tRNA synthetase activity; purified T. brucei MetRS, ATP depletion, Kinase-Glo luminescence; inhibition, % at 11.9 µM; 0.4% of 360,000 active;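 active means inhibition above a per-plate cutoff of the control wells' mean inhibition plus 3 SD, cut at about 5.5% in these data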
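Dosing: 11.9 µM single point; system: parasite MetRS enzyme; technique: luminescence of leftover ATP; times: 15 min enzyme-compound preincubation, 2 h reaction, 10 min detection, 25 °C; replicates: each compound tested once; read-out basis: percent inhibition relative to median high and low control wells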
bovine MsrA act: activates bovine MsrA enzyme. activation, % at 10.6 µM. 0.3% of 360,000 active. purified bovine MsrA, absorbance read-out. AID 602163; in the data active means activation above about 7.5%
AHR activator: human AHR activation; P35869; AHR-responsive luciferase reporter cells, luminescence; activation, % at 5 µM; 2.5% of 320,000 active; AID 2796; in the data active means activation above about 47%
Target sequence (P35869 whole entry, looked up): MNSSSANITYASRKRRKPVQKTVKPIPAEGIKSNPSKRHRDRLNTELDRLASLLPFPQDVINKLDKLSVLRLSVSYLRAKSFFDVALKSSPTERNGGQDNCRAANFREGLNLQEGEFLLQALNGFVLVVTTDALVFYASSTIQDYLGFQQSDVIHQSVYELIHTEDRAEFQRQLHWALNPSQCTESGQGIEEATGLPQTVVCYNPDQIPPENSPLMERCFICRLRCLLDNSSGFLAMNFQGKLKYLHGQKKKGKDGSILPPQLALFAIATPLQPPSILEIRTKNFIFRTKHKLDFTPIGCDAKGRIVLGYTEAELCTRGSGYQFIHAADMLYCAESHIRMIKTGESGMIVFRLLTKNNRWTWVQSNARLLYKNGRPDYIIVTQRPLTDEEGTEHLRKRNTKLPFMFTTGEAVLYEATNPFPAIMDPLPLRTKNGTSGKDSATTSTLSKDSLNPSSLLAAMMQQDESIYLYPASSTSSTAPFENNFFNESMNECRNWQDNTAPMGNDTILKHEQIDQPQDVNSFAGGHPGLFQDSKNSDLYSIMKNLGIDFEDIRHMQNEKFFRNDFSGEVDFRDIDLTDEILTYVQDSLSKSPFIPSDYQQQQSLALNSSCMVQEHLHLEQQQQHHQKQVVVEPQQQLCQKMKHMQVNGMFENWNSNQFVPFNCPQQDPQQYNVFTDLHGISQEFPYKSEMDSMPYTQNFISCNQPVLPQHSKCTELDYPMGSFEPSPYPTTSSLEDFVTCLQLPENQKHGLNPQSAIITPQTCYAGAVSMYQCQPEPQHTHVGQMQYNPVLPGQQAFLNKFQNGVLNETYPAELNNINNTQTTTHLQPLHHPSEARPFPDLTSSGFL
MsrA inh: bovine MsrA inhibition; inhibition, % at 15.5 µM; AID 651718; purified bovine MsrA, absorbance read-out; 0.75% of 360,000 active
HTR2A ag: activates the mouse 5-HT2A serotonin receptor; 0.66% of 360,000 active; activation, % at 7.6 µM; CHO-K1 mHTR2A beta-arrestin complementation, luminescence; percent of 30 µM serotonin response; P35363;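 active means activation above a run cutoff, the mean activation of all tested compounds plus 3 SD, cut at about 14% in these data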
MsrA conf: bovine MsrA inhibition, confirmed | inhibition, % at 15.5 µM | shares compounds with MsrA inh | purified bovine MsrA, absorbance read-out | 41% of 2,300 active | AID 651822;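 further: coupled to thioredoxin reductase with NADPH and selenocystamine and DMSO as substrate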
Each line names hits and unclear results; the compound was inactive in the other large screens (follow-up assays come after a bar, where shown); ! = a repeat was not active. Only some compounds are listed: those with a hit (about 4.4% of all), similar ones and a draw of the others. Unless noted, no stated cut-off is given here; in the data, active means inhibition above about 4.5%; inactive means the rest.

CC(C)(C)c1cc(O)ccc1O	none (no result: AI-2 QS mod, TbMetRS inhib, bovine MsrA act, AHR activator, HTR2A ag)
Cc1ccc(N2CCNCC2C)cc1 (centres undefined)	none (no result: AI-2 QS mod, AHR activator)
COc1ccc2c(C)c(CC(=O)N3C[C@H]4C[C@@H](C3)c3cccc(=O)n3C4)c(=O)oc2c1C	MsrA inh 4.9 | MsrA conf inactive
CC1CC2C(C(O)CC3(C)C(O)CCC23)C2(C)CCC(=O)C=C12 (centres undefined)	none (no result: AI-2 QS mod, AHR activator)
COc1cc2c(cc1O)C[C@H]1c3c(cc(O)c(OC)c3-2)CCN1C	MsrA inh 21 (no result: AI-2 QS mod) | MsrA conf 9.2
CCOP(=O)(Nc1ccc2c(c1)C(=NNC(N)=S)c1ccccc1-2)OCC	MsrA inh 15 (no result: AI-2 QS mod, AHR activator) | MsrA conf 11
Nc1cccc2c1Cc1cc([N+](=O)[O-])ccc1-2	none (no result: AI-2 QS mod, AHR activator)
COc1ccc(OC)c(-n2c(O)c(C=Nc3c(C)n(C)n(-c4ccccc4)c3=O)c(=O)[nH]c2=O)c1	none
CNC(=O)Oc1cc2c(cc1C(C)(C)C)CCC2	none (no result: AI-2 QS mod, AHR activator)
CC(=O)Nc1ccc(N=Cc2c(O)n(Cc3ccco3)c(=O)[nH]c2=O)cc1	MsrA inh 5.2 (no result: AI-2 QS mod) | MsrA conf 6.0
C[n+]1c(-c2ccccc2)c2cc(N)ccc2c2ccc(N)cc21	MsrA inh 44 | MsrA conf 34
CN1C(=O)N(C)C(=O)C2(Sc3ccccc3C2=O)C1=O	MsrA inh 59 (no result: AI-2 QS mod) | MsrA conf inactive
CN(C)C1CCc2[nH]c3c(F)cc(F)cc3c2C1 (centres undefined)	none (no result: AI-2 QS mod, AHR activator)
COc1ccc(/C=N/N=C(/N)N[N+](=O)[O-])c(OC)c1	MsrA inh 7.9 | MsrA conf 5.6
N/C(=N\N=C/c1ccc(-c2ccc(O)c(C(=O)O)c2)o1)N[N+](=O)[O-]	MsrA inh 5.2 | MsrA conf 4.7
CC1=CC(=C2C(=O)NC(=O)NC2=O)C=C(C(F)(F)F)N1C(C)C	MsrA inh 4.9 | MsrA conf inactive
Oc1ccc2c3c1O[C@H]1c4[nH]c5c(c4CC4(O)C(C2)N(CC2CC2)CCC314)CC1(O)[C@H]2Cc3ccc(O)c4c3[C@@]1(CCN2CC1CC1)C5O4 (some centres undefined)	none (no result: AI-2 QS mod, TbMetRS inhib, bovine MsrA act, AHR activator, HTR2A ag)
CCc1ccccc1NC(=O)CN1CCN(C(=O)COc2ccccc2C#N)CC1	none (no result: AI-2 QS mod)
CN(C)c1ccc(C=C2C(=O)NC(=S)NC2=O)cc1[N+](=O)[O-]	MsrA inh 7.3 | MsrA conf inactive
COc1cc(/C=C2\C(=O)NC(=O)N(CCc3ccc(F)cc3)C2=O)ccc1O	MsrA inh 7.6 | MsrA conf inactive
O=C1Nc2ccccc2/C1=C/c1cnc[nH]1	MsrA inh 6.4 | MsrA conf inactive
COC(=O)C1=C(c2ccc(OCc3ccccc3)cc2)C[C@@H]2CC[C@H]1N2C(=O)NCc1cccc(C(F)(F)F)c1	none (no result: AI-2 QS mod)
Fc1ccc(CNCCc2ccc3c(c2)OCO3)cc1	none
C=CCNC(=S)N1Cc2ccccc2-n2nncc2C1	none (no result: AI-2 QS mod, AHR activator)
CCCCN1C(=O)/C(=C/c2ccc(N(C)C)cc2)C(=O)N(Cc2ccco2)C1=O	MsrA inh 5.3 | MsrA conf 5.5
O=c1[nH]c(=S)n(-c2ccccc2)c(O)c1C=NCCN1CCNCC1	MsrA inh 5.4 (no result: AHR activator) | MsrA conf inactive
COC(=O)C1=C(c2ccc(-c3ccccc3)c(F)c2)C[C@@H]2CC[C@H]1N2C(=O)NCc1ccco1	none (no result: AI-2 QS mod)
CC(C)CCC1(CCO)C(=O)NC(=S)NC1=O	none (no result: AI-2 QS mod, AHR activator)
COc1cc(C(=O)NN=Cc2ccc(N(CCCl)CCCl)cc2)cc(OC)c1OC	MsrA inh 5.2 (no result: AI-2 QS mod, AHR activator) | MsrA conf inactive
O=c1[nH]cnc2nc(-c3ccc(N(CCCl)CCCl)cc3)[nH]c12	MsrA inh 5.1 (no result: AI-2 QS mod, AHR activator) | MsrA conf inactive
CCc1ccc(-n2c(O)c(/C=N/NC(=O)c3ccncc3)c(=O)[nH]c2=O)cc1	MsrA inh 4.7 | MsrA conf 4.6
CCOC(=O)c1c(/N=C/C2C(=O)NC(=S)NC2=O)sc2c1CCC2	none (no result: MsrA inh)
Cc1cccc(OP(N)(N)=O)c1C	none
COc1ccc(-c2cc(=NCCCCCC(=O)O)c3cc(C)ccc3o2)cc1	MsrA inh 6.3 (no result: AHR activator) | MsrA conf 7.0!
CC(=O)Nc1ccc(S(=O)(=O)N2Cc3cnnn3-c3ccccc3C2C#N)cc1 (centres undefined)	none (no result: AI-2 QS mod, AHR activator)
COC(=O)COc1ccc(/C=C2\C(=O)NC(=S)N(c3ccc(C)cc3)C2=O)cc1OC	none
CC(C)(C)C(=O)N1Cc2cnnn2-c2ccccc2C1C#N (centres undefined)	none (no result: AI-2 QS mod, AHR activator)
COc1ccccc1-n1c(O)c(C=Nc2c(C)n(C)n(-c3ccccc3)c2=O)c(=O)[nH]c1=O	MsrA inh 5.4 | MsrA conf 4.8
